Experimental data reported in ChEMBL document CHEMBL1932933, “A small chemical library of 2-aminoimidazole derivatives as BACE-1 inhibitors: Structure-based design, synthesis, and biological evaluation” (Eur J Med Chem, 2012).

Key:
[1] = Permeability of the compound by PAMPA; format: ADME; conditions: read-out: permeability
[2] = Solubility of the compound; format: physicochemical
[3] = Inhibition of BACE1 in chicken primary telencephalon neurons assessed as reduction of amyloid beta38 secretion after 24 hrs by ELISA; parameters: species or system Gallus gallus
In short: (§1)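 Aβ secretion from neurons after 24 h of inhibitor treatment. Data were corrected for mean neuron viability from an MTT reduction assay run after 24 h of treatment. Values are the mean of three independent experiments.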

[4] = Inhibition of BACE1 in chicken primary telencephalon neurons assessed as reduction of amyloid beta42 secretion after 24 hrs by ELISA; parameters: species or system Gallus gallus; in short: as §1
[5] = Inhibition of BACE1 in chicken primary telencephalon neurons assessed as reduction of amyloid beta40 secretion after 24 hrs by ELISA; parameters: species or system Gallus gallus; in short: as §1
[6] = target: T1, Beta-secretase 1 (Homo sapiens, UniProt P56817); assay: Inhibition of BACE1 using methoxycoumarin-Ser-Glu-Val-Asn-Leu-Asp-Ala-Glu-Phe-Lys-dinitrophenyl as substrate preincubated 1 hr before substrate addition measured after 15 mins by FRET assay
[7] = target: T1, Beta-secretase 1; assay: Inhibition of BACE1 using methoxycoumarin-Ser-Glu-Val-Asn-Leu-Asp-Ala-Glu-Phe-Lys-dinitrophenyl as substrate at 100 uM preincubated 1 hr before substrate addition measured after 15 mins by FRET assay
[8] = Cytotoxicity against chicken primary telencephalon neurons at 25 uM after 24 hrs by MTT assay; parameters: species or system Gallus gallus
[9] = Cytotoxicity against chicken primary telencephalon neurons at 50 uM after 24 hrs by MTT assay; parameters: species or system Gallus gallus
[10] = Gallus gallus, 24 h, read-out: IC50

T1 sequence (P56817 whole entry): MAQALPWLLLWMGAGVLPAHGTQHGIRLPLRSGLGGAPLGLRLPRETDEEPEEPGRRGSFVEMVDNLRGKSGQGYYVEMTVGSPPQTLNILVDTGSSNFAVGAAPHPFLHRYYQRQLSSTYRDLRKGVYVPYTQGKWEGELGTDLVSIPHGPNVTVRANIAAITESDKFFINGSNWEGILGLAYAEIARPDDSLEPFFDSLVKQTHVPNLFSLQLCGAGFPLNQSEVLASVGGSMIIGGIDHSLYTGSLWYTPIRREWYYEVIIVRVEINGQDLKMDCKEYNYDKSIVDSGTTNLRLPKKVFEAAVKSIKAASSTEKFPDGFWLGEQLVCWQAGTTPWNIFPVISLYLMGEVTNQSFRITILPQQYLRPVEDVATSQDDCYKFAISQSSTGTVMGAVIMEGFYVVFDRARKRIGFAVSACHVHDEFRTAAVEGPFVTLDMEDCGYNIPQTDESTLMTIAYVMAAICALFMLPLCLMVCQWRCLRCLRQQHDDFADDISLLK

In the case of CN1C(C(=O)Nc2ccccn2)=C(O)c2ccccc2S1(=O)=O [PIROXICAM], the Papp [1] is reported as 0.4 ×10⁻⁶ cm/s.

Cn1c(=O)c2c(ncn2C)n(C)c1=O [CAFFEINE] gave a Papp [1] of 0.9 ×10⁻⁶ cm/s.

In the case of Nc1nc(Cc2ccc(-c3ccc(C(F)(F)F)cc3)cc2)cn1Cc1cc(F)cc(F)c1, the solubility [2] is reported as “Insoluble”, the IC50 [3] is reported as “Not Active” and the IC50 [4] is reported as “Not Active”. The IC50 [5] was “Not Active” and the IC50 [6] was 5.59 µM.

In the case of CN(C)CCCN1c2ccccc2Sc2ccccc21 [PROMAZINE], the Papp [1] is reported as 11.5 ×10⁻⁶ cm/s.

For CCn1cc(C(=O)O)c(=O)c2cc(F)c(N3CCNCC3)nc21 [ENOXACIN], the Papp [1] was 0.3 ×10⁻⁶ cm/s.

With Nc1nc(Cc2ccccc2)cn1Cc1ccccc1 the inhibition [7] was 19.6%.

In the case of COc1cc(OC)cc(-c2ccc(Cc3cn(Cc4ccc(F)cc4)c(N)n3)cc2)c1, the IC50 [3, 10] is reported as 15 µM, the IC50 [4, 10] is reported as 19 µM and the Papp [1] is reported as 4 ×10⁻⁶ cm/s. The IC50 [5, 10] was 23 µM, the IC50 [6] was 7.4 µM and the Activity [8] was “Toxic”.

Work on COc1cc(OC)cc(-c2ccc(Cc3cn(Cc4cc(F)cc(F)c4)c(N)n3)cc2)c1 yielded an IC50 [3, 10] of 33 µM, an IC50 [4, 10] of 27 µM and a Papp [1] of 3.2 ×10⁻⁶ cm/s. For the same compound, the IC50 [5, 10] was 35 µM, the Activity [9] was “Toxic” and the IC50 [6] was 7.32 µM.

For Nc1nc(Cc2ccc(-c3cccc4oc5ccccc5c34)cc2)cn1Cc1ccccc1Cl, the IC50 [3] was “Not Active”, the IC50 [4] was “Not Active” and the Papp [1] was 4 ×10⁻⁶ cm/s. For the same compound, the IC50 [5] was “Not Active” and the IC50 [6] was 5.95 µM.
